ChEMBL document CHEMBL4390651, “Indole based antimalarial compounds targeting the melatonin pathway: Their design, synthesis and biological evaluation” (Eur J Med Chem, 2019)
pIC50: −log10 of the molar value. The source made the active and inactive calls. The calls are words filed in the database; no cut-off is given here.

Legend:
Plasmodium falciparum [1] = assay: Antimalarial activity against Plasmodium falciparum 3D7 ring stage synchronized forms infected in human erythrocytes assessed as inhibition of parasite proliferation at 5 uM incubated for 48 hrs by Giemsa-staining method; assay type: functional; conditions: 3D7, 48 h
Outline: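 P. falciparum 3D7 grown in human O+ erythrocytes at 5% hematocrit in RPMI 1640 with NaHCO3, albumax, gentamicin and hypoxanthine, at 37 °C under 90% N2/5% CO2/5% O2. Single-concentration screen read as % inhibition of parasite proliferation. Mean of three experiments, each in triplicate.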

Plasmodium falciparum [2] = assay: Antimalarial activity against chloroquine resistant Plasmodium falciparum RKL9 infected in human erythrocytes assessed as reduction in parasitemia incubated for 0 to 48 hrs by Giemsa staining-based microscopic analysis; assay type: functional, organism-based
Outline: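 Sorbitol-synchronized ring-stage culture at 1% parasitemia, 5% hematocrit in human O+ erythrocytes (RPMI 1640, 0.5% albumax, hypoxanthine, gentamicin; 37 °C, 5% CO2/5% O2/90% N2). Compounds at […] for 48 h. Parasitemia counted on Giemsa-stained smears at 0 and 48 h. DMSO control. Mean of three independent experiments ±SD.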

Plasmodium falciparum [3] = assay: Antimalarial activity against ring stage of Plasmodium falciparum 3D7 infected in human erythrocytes assessed as parasite survival level at 10 uM incubated for 48 hrs by Giemsa staining-based microscopic analysis (reference value: 51.3 +/- 1.83%); assay type: functional; conditions: 3D7, 48 h
Plasmodium falciparum [4] = assay: Antimalarial activity against synchronized ring stage of Plasmodium falciparum 3D7 infected in human erythrocytes assessed as inhibition of parasite growth incubated for 48 hrs by Giemsa staining-based microscopic analysis; assay type: functional, organism-based; conditions: 3D7, 48 h
Outline: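 Sorbitol-synchronized ring-stage 3D7 in human O+ erythrocytes was exposed to four concentrations (1, 5, 10 and 20) for 48 h. Parasitemia was counted on Giemsa smears and IC50 taken from the dose-response curve. Mean ± SD of three independent experiments.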

Plasmodium falciparum [5] = assay: Antimalarial activity against trophozoite stage of Plasmodium falciparum 3D7 infected in human erythrocytes assessed as parasite survival level at 10 uM measured immediately at 0 hrs by Giemsa staining-based microscopic analysis (reference value: 3.55 +/- 5.02%); assay type: functional; conditions: 3D7, 0 h
[6] = target: Melatonin receptor type 1A (Homo sapiens) (UniProt P48039); assay: Inhibition of human MTNR1 receptor at 500 nM to 5 uM using TMB as substrate preincubated for 1 hr followed by substrate addition by ELISA relative to control
Chain of Melatonin receptor type 1A (Homo sapiens) (P48039 whole entry): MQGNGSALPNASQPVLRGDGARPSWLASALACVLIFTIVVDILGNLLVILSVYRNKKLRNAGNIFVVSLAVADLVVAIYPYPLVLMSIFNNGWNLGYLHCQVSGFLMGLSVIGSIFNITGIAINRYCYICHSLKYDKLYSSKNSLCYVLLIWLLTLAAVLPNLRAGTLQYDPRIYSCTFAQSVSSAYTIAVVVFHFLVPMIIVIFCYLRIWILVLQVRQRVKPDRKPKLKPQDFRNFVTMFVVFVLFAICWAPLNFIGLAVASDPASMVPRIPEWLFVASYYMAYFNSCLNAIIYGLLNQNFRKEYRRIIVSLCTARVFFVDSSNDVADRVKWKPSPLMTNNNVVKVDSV
Outline: (§1)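 ELISA kit format: compounds incubated 1 h with MTNR1 receptor (5 ng/mL), melatonin as control. TMB substrate, stop solution, OD read at 450 nm; expressed as % inhibition.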

Plasmodium falciparum [7] = assay: Antimalarial activity against synchronized ring stage of Plasmodium falciparum 3D7 infected in human erythrocytes assessed as inhibition of parasite growth at 10 uM incubated for 0 to 48 hrs by Giemsa staining-based microscopic analysis; assay type: functional
Outline: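 3D7 was sorbitol-synchronized to ring stage at 1% parasitemia, cultured in human O+ erythrocytes (5% hematocrit, RPMI 1640/albumax, 37 °C, low-O2 gas), and exposed for 48 h, with DMSO as control. Giemsa smears at 0, 12, 24, 36 and 48 h gave parasitemia and stage morphology. Mean ± SD of three independent experiments.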

Plasmodium falciparum [8] = assay: Antimalarial activity against schizont stage of Plasmodium falciparum 3D7 infected in human erythrocytes assessed as parasite survival level at 10 uM incubated for 48 hrs by Giemsa staining-based microscopic analysis (reference value: 5 +/- 7.07%); assay type: functional; conditions: 3D7, 48 h
Plasmodium falciparum [9] = assay: Antimalarial activity against schizont stage of Plasmodium falciparum 3D7 infected in human erythrocytes assessed as parasite survival level at 10 uM measured immediately at 0 hrs by Giemsa staining-based microscopic analysis (reference value: 0%); assay type: functional; conditions: 3D7, 0 h
Plasmodium falciparum [10] = assay: Antimalarial activity against trophozoite stage of Plasmodium falciparum 3D7 infected in human erythrocytes assessed as parasite survival level at 10 uM incubated for 48 hrs by Giemsa staining-based microscopic analysis (reference value: 43.65 +/- 5.16%); assay type: functional; conditions: 3D7, 48 h
[11] = Stability of the compound in 0.01 N HCL at pH 2.0 assessed as compound remaining at 1 mg/ml incubated for 0 to 24 hrs by HPLC analysis relative to control; assay type: physicochemical; conditions: for remaining at 1 mg/ml: 0.01 N HCl, read-out: Stability; for Stability: buffer
Outline: (§2)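 Compound stock in acetonitrile was added to 1.0 mL of fresh 0.01 N HCl (pH 2.0) or phosphate buffer (pH 7.4), held at 37 °C, and the amount remaining was measured by HPLC at intervals from 0 to 24 h.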

Plasmodium falciparum [12] = assay: Antimalarial activity against ring stage of Plasmodium falciparum 3D7 infected in human erythrocytes assessed as parasite survival level at 10 uM measured immediately at 0 hrs by Giemsa staining-based microscopic analysis (reference value: 96.4 +/- 5.09%); assay type: functional; conditions: 3D7, 0 h
[13] = Stability of the compound in phosphate buffer at pH 7.4 assessed as compound remaining at 1 mg/ml incubated for 0 to 24 hrs by HPLC analysis relative to control; assay type: physicochemical; conditions: for Stability: buffer; for remaining at 1 mg/ml: phosphate buffer, read-out: Stability; outline: as §2
Plasmodium falciparum [14] = assay: Antimalarial activity against Plasmodium falciparum 3D7 infected in human erythrocytes assessed as reduction in [3H]hypoxanthine incorporation pretreated for 24 hrs followed by [3H]hypoxanthine addition and measured after 48 hrs by scintillation counting method
[15] = target: Melatonin receptor type 1A (Homo sapiens) (UniProt P48039); assay: Inhibition of human MTNR1 receptor at 500 nM using TMB as substrate preincubated for 1 hr followed by substrate addition by ELISA relative to control; outline: as §1
[16] = target: Melatonin receptor type 1A (Homo sapiens) (UniProt P48039); assay: Inhibition of human MTNR1 receptor at 1 uM using TMB as substrate preincubated for 1 hr followed by substrate addition by ELISA relative to control; outline: as §1
[17] = target: Melatonin receptor type 1A (Homo sapiens) (UniProt P48039); assay: Inhibition of human MTNR1 receptor at 5 uM using TMB as substrate preincubated for 1 hr followed by substrate addition by ELISA relative to control; outline: as §1
Plasmodium falciparum [18] = assay: (§3) Antimalarial activity against mixed stage of Plasmodium falciparum infected in human erythrocytes assessed as protection against melatonin-induced parasite synchronization by measuring parasitemia at 1 uM measured immediately at 0 hrs by Giemsa staining-based microscopic analysis (reference value: 1.05 +/- 0.07%); assay type: functional
Plasmodium falciparum [19] = assay: as §3, with “incubated for 48” for “measured immediately at 0”, “4.76” for “1.05”, “0.61%)” for “0.07%)”; assay type: functional
Plasmodium falciparum [20] = assay: as §3, with “ring” for “mixed”, “5” for “at 1”, “immediately” for “immediately at 0 hrs”, “23.90” for “1.05”, “0.84%)” for “0.07%)”; assay type: functional
Plasmodium falciparum [21] = assay: as §3, with “schizont” for “mixed”, “5” for “at 1”, “immediately” for “immediately at 0 hrs”, “23.25” for “1.05”, “0.35%)” for “0.07%)”; assay type: functional
Plasmodium falciparum [22] = assay: as §3, with “troph” for “mixed”, “5” for “at 1”, “incubated for 48” for “measured immediately at 0”, “88.20” for “1.05”, “9.19%)” for “0.07%)”; assay type: functional
Plasmodium falciparum [23] = assay: as §3, with “5” for “1”, “incubated for 48” for “measured immediately at 0”, “4.76” for “1.05”, “0.61%)” for “0.07%)”; assay type: functional
Plasmodium falciparum [24] = assay: as §3, with “ring” for “mixed”, “parasitemia” for “parasitemia at”, “incubated for 48” for “measured immediately at 0”, “11.80” for “1.05”, “9.19%)” for “0.07%)”; assay type: functional
Plasmodium falciparum [25] = assay: as §3, with “at 5” for “at 1”; assay type: functional
Plasmodium falciparum [26] = assay: (§4) Antimalarial activity against schizont stage of Plasmodium falciparum infected in human erythrocytes assessed as protection against melatonin-induced parasite synchronization by measuring parasitemia 5 uM incubated for 48 hrs by Giemsa staining-based microscopic analysis (reference value: 0%); assay type: functional
Plasmodium falciparum [27] = assay: as §3, with “troph” for “mixed”, “parasitemia” for “parasitemia at”, “immediately” for “immediately at 0 hrs”, “52.50” for “1.05”, “0.70%)” for “0.07%)”; assay type: functional
Plasmodium falciparum [28] = assay: as §3, with “troph” for “mixed”, “5” for “at 1”, “immediately” for “immediately at 0 hrs”, “52.50” for “1.05”, “0.70%)” for “0.07%)”; assay type: functional
Plasmodium falciparum [29] = assay: as §3, with “schizont” for “mixed”, “parasitemia” for “parasitemia at”, “immediately” for “immediately at 0 hrs”, “23.25” for “1.05”, “0.35%)” for “0.07%)”; assay type: functional
Plasmodium falciparum [30] = assay: (§5) Antimalarial activity against schizont stage of Plasmodium falciparum infected in human erythrocytes assessed as protection against melatonin-induced parasite synchronization by measuring parasitemia 1 uM incubated for 48 hrs by Giemsa staining-based microscopic analysis (reference value: 0%); assay type: functional
Plasmodium falciparum [31] = assay: as §5, with “troph” for “schizont”, “88.20 +/- 9.19%)” for “0%)”; assay type: functional
Plasmodium falciparum [32] = assay: as §3, with “ring” for “mixed”, “parasitemia” for “parasitemia at”, “immediately” for “immediately at 0 hrs”, “23.90” for “1.05”, “0.84%)” for “0.07%)”; assay type: functional
Plasmodium falciparum [33] = assay: as §4, with “ring” for “schizont”, “11.80 +/- 9.19%)” for “0%)”; assay type: functional

Compound	inhibition at 5 µM (Plasmodium falciparum [1]) [%]	inhibition (Plasmodium falciparum [2])	survival at 10 µM (Plasmodium falciparum [3]) [%]	pIC50 (Plasmodium falciparum [4])	survival at 10 µM (Plasmodium falciparum [5]) [%]	growth inhibition (GI) (Plasmodium falciparum [7])	survival at 10 µM (Plasmodium falciparum [8]) [%]	survival at 10 µM (Plasmodium falciparum [9]) [%]	survival at 10 µM (Plasmodium falciparum [10]) [%]	survival at 10 µM (Plasmodium falciparum [12]) [%]	further results
COC(=O)NCCc1c(C(=O)c2ccc(Cl)cc2)[nH]c2ccccc12	9	–	–	–	–	–	–	–	–	–	–
CC/N=C(/c1ccc(C)cc1)c1[nH]c2ccccc2c1CCNC(=O)OC	–	Dose dependent effect	0	5.37	7	Active	2.5	0	97.5	93	inhibition [6]: inactive; remaining at 1 mg/ml [11]: 20%; Stability [13]: Unstable
C/N=C(/c1ccccc1)c1[nH]c2ccccc2c1CCNC(=O)OC	–	Dose dependent effect	17.5	6.05	4.15	Active	5	0	77.5	95.8	Stability [11]: Unstable; Stability [13]: Unstable
C/N=C(/c1ccc(Cl)cc1)c1[nH]c2ccccc2c1CCNC(=O)OC	32	–	–	–	–	–	–	–	–	–	–
CC(C)=C[C@H]1C[C@](C)(/C=C/c2[nH]c3ccccc3c2CCN(C)C)n2c1c(CCN(C)C)c1ccccc12	–	–	–	–	–	–	–	–	–	–	pIC50 (Plasmodium falciparum [14]): 5.85 to 6.82
CC(C)=C[C@H]1C[C@@](C)(/C=C/c2[nH]c3ccccc3c2CCN(C)C)n2c1c(CCN(C)C)c1ccccc12	–	–	–	–	–	–	–	–	–	–	pIC50 (Plasmodium falciparum [14]): 5.85 to 6.82
CNCCc1c(/C=C/[C@@]2(C)C[C@H](C=C(C)C)c3c(CCNC)c4ccccc4n32)[nH]c2ccccc12	–	–	–	–	–	–	–	–	–	–	pIC50 (Plasmodium falciparum [14]): 5.85 to 6.82
C/N=C(\c1[nH]c2ccccc2c1CCNC(=O)OC)c1c(F)cccc1F	–	Dose dependent effect	61.2	6.14	3	Active	11.2	2.82	27.5	93	remaining at 1 mg/ml [11]: 90%; remaining at 1 mg/ml [13]: 95%
CC/N=C(/c1cc(C(F)(F)F)cc(C(F)(F)F)c1)c1[nH]c2ccc(OC)cc2c1CCNC(=O)OC	–	Dose dependent effect	68.5	5.56	7	Active	14	0.5	17.5	92.5	inhibition [15]: 60%; inhibition [16]: 80%; Stability [11]: Unstable; inhibition [17]: 70%; remaining at 1 mg/ml [13]: 60%
C/N=C(\c1cc(Br)cs1)c1[nH]c2ccccc2c1CCNC(=O)OC	–	–	–	–	–	–	–	–	–	–	inhibition at 10 µM (Plasmodium falciparum [7]): 15%
CC(=O)NCCc1c(Cc2ccccc2)[nH]c2ccccc12 [LUZINDOLE]	48	–	61.6	–	8	Active	0	0.5	38.4	91.5	Activity (Plasmodium falciparum [18]): 1.1%; Activity (Plasmodium falciparum [19]): 2.88%; Activity (Plasmodium falciparum [20]): 23.75%; Activity (Plasmodium falciparum [21]): 24%; Activity (Plasmodium falciparum [22]): 77.15%; Activity (Plasmodium falciparum [23]): 2.56%; Activity (Plasmodium falciparum [24]): 19.1%; Activity (Plasmodium falciparum [25]): 1.03%; Activity (Plasmodium falciparum [26]): 0.88%; Activity (Plasmodium falciparum [27]): 50.5%; Activity (Plasmodium falciparum [28]): 51.9%; Activity (Plasmodium falciparum [29]): 25.8%; Activity (Plasmodium falciparum [30]): 0%; Activity (Plasmodium falciparum [31]): 80.9%; Activity (Plasmodium falciparum [32]): 23%; Activity (Plasmodium falciparum [33]): 21.97%
C/N=C(/c1cc(C(F)(F)F)cc(C(F)(F)F)c1)c1[nH]c2ccc(OC)cc2c1CCNC(=O)OC	–	Dose dependent effect	4.95	6.13	5	Active	0	0	95	95	Activity (Plasmodium falciparum [18]): 1.15%; Activity (Plasmodium falciparum [19]): 2.8%; Activity (Plasmodium falciparum [20]): 24.1%; Activity (Plasmodium falciparum [21]): 21.85%; Activity (Plasmodium falciparum [22]): 70.9%; Activity (Plasmodium falciparum [23]): 1.65%; inhibition [15]: 75%; Activity (Plasmodium falciparum [24]): 18%; Activity (Plasmodium falciparum [25]): 1.1%; Stability [11]: Unstable; Activity (Plasmodium falciparum [26]): 1.85%; Activity (Plasmodium falciparum [27]): 53.8%; Activity (Plasmodium falciparum [28]): 53.25%; inhibition [17]: 85%; Activity (Plasmodium falciparum [29]): 22.95%; Activity (Plasmodium falciparum [30]): 2.9%; Activity (Plasmodium falciparum [31]): 79.1%; Activity (Plasmodium falciparum [32]): 24.2%; remaining at 1 mg/ml [13]: 60%; Activity (Plasmodium falciparum [33]): 27.25%
C/N=C(/c1ccc(OC)cc1F)c1[nH]c2ccccc2c1CCNC(=O)OC	47	–	–	–	–	–	–	–	–	–	–
